{"source": "paper PMC4317336", "about": "(Journal of controlled release : official journal of the …, 2013)", "data": [{"system": "tumor biopsies from stage IV NB patients", "experiment": "phage overlay binding assay on tumor biopsies from NB patients", "settings": "human NB sections, compared with Mallory Trichrome histology", "in_short": "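Frozen sections (5 μm) from stage IV NB patient tumors in OCT, fixed 10 min at room temperature in 4% paraformaldehyde/PBS, washed twice in PBS, and blocked with serum-free protein block. Sections overlaid 1 h at 4°C with 10⁸ T.U./μl of each phage clone; insertless Fd-Tet phage as negative control. Bound phage detected with anti-bacteriophage antibody plus HRP polymer, then hematoxylin counterstain.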", "values": [{"substance": "ALAAHKL [Phage #10]", "tumor component preferentially bound": "preferentially bind to non-epithelial tumor components"}, {"substance": "HSYWLSR [Phage #5]", "tumor component preferentially bound": "preferentially bind to non-epithelial tumor components"}, {"substance": "KSFFLSH [Phage #14]", "tumor component preferentially bound": "widely recognizes the whole NB masses"}, {"substance": "WSWPREL [Phage #8]", "tumor component preferentially bound": "preferentially bind to non-epithelial tumor components"}, {"substance": "YEGLISR [Phage #1]", "tumor component preferentially bound": "preferentially bind to non-epithelial tumor components"}]}]}
